According to the RNAGym collection of RNA variant scans (doi:10.1101/gad.245936.114):
Fewer inactive variants are shown than the library holds.

B1: tRNA (parent)
chain: CUCUCGGUAGCCAAGUUGGUUUAAGGCGCAAGACUUUAAUUUAUCACUACGAAAUCUUGAGAUCGGGCGUUCGACUCGCCCCCGGGAGAUUUUUUCCUCGAGCAA

Variants of: B1
Assay: nonsense suppression (GFP-seq) (ratio to wild type); higher = more function; SUP4oc tRNA, yeast GFP reporter sort-seq
Method in brief: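 Yeast were grown in raffinose/galactose medium with 80 mg/L adenine, each strain bearing a genome-integrated ochre-suppressor tRNA variant from a ~3% random-mutation library, a galactose-driven GFP ochre reporter, and RFP. After sorting into GFP/RFP bins, every bin was sequenced on an Illumina platform at phred ≥30. The GFPSEQ value, a measure of nonsense suppression, is the weighted bin median GFP/RFP relative to the unmutated parent tRNA, using each variant's estimated cell share per bin as the weight. Only variants with ≥100 reads and ≥30 cells were included.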

Row | Variant | nonsense suppression
1 | CUCUCGGUAGCCAAGUUGGUUUAAGGCGCAAGACUUUAAUUUAUCACUACGAAACCUUGAGACCGGGCGUUCGACUCGCCCCCGGGAGAUUUUUUCCUCGAGCAA | 0.156
2 | CUCUCGGUAGCCAAGUUGGUUUAAGGCGCAAGACUUUAAUUUAUCACUACGAAACCUUGAGAGCGGGCGUUCGACUCGCCCCCGGGAGAUUUUUUCCUCGAGCAA | ≤ 0.026
3 | CUCUCGGUAGCCAAGUUGGUUUAAGGCGCAAGACUUUAAUUUAUCACUACGAAACCUUGAGAACGGGCGUUCGACUCGCCCCCGGGAGAUUUUUUCCUCGAGCAA | 0.244
4 | CUCUCGGUAGCCAAGUUGGUUUAAGGCGCAAGACUUUAAUUUAUCACUACGAAAUUUCGAGAUCGUGCGUUCGACUCGCCCCCGGGAGAUUUUUUCCUCGAGCAA | ≤ 0.026
5 | CUCUCGGUAGCCAAGUUGGUUUAAGGCGCAAGACUUUAAUUUAUCACUACGAAAUGUUGAGAUCGGGCGUUCGACUCCCCCCCGGGAGAUUUUUUCCUCGAGCAA | ≤ 0.026
6 | CUCUCGGUAGCCAAGUUGGUUUAAGGCGCAAGACUUUAAUUUAUCACUACGAAAUCAUGAGAUCGGGCGUUCGACUCGCCCCCGGGAGAUUUUUUCCUCGAGCAA | 0.0873
7 | CUCUCGGUAGCCAAGUUGGUUUAAGGCGCAAGACUUUAAUUUAUCACUACGAAACCUUGAGAUCGGGCGUUCGAGUCGCCCCCGGGAGAUUUUUUCCUCGAGCAA | 1.16
8 | CUCUCGGUAGCCAAGUUGGUUUAAGGCGCAAGACUUUAAUUUAUCACUACGAAACCUUGAGAUCGGGCGUUCGAAUCGCCCCCGGGAGAUUUUUUCCUCGAGCAA | 1.05
9 | CUCUCGGUAGCCAAGUUGGUUUAAGGCGCAAGACUUUAAUUUAUCACUACGAAACCUUGAGAUCGGGCGUUCGAUUCGCCCCCGGGAGAUUUUUUCCUCGAGCAA | 0.903
10 | CUCUCGGUAGCCAAGUUGGUUUAAGGCGCAAGACUUUAAUUUAUCACUACGAAAUAUUGAGAUCGGGCGUACGACUCGCCCCCGGGAGAUUUUUUCCUCGAGCAA | ≤ 0.026
11 | CUCUCGGUAGCCAAGUUGGUUUAAGGCGCAAGACUUUAAUUUAUCACUACGAAAUCAUGAGAUCGGGCGUUCGAUUCGCCCCCGGGAGAUUUUUUCCUCGAGCAA | 0.03
12 | CUCUCGGUAGCCAAGUUGGUUUAAGGCGCAAGACUUUAAUUUAUCACUACGAAAUCAUGAGAUCGGGCGUUCGAAUCGCCCCCGGGAGAUUUUUUCCUCGAGCAA | 0.681
13 | CUCUCGGUAGCCAAGUUGGUUUAAGGCGCAAGACUUUAAUUUAUCACUACGAAAUCAUGAGAUCGGGCGUUCGACUCGCCGCCGGGAGGUUUUUUCCUCGAGCAA | ≤ 0.026
14 | CUCUCGGUAGCCAAGUUGGUUUAAGGCGCAAGACUUUAAUUUAUCACUACGAAACCUUGAGAUCGGGCGUUCGACUCGCCCCCGGGCGAUUUUUUCCUCGAGCAA | 0.0719
15 | CUCUCGGUAGCCAAGUUGGUUUAAGGCGCAAGACUUUAAUUUAUCACUACGAAAACUUGAGAUCGGGCGUUCGACUCGCCCCCGCGAGAUUUUUUCCUCGAGCAA | ≤ 0.026
16 | CUCUCGGUAGCCAAGUUGGUUUAAGGCGCAAGACUUUAAUUUAUCACUACGAAAUGUUGACAUCGGGCGUUCGACUCGCCCCCGGGAUAUUUUUUCCUCGAGCAA | ≤ 0.026
17 | CUCUCGGUAGCCAAGUUGGUUUAAGGCGCAAGACUUUAAUUUAUCACUACGAAAUGUUGAGGUCGGGCGUUCGACUCGCCCCCGGGAGAUUUUUUCCUCGAGCAA | ≤ 0.026
18 | CUCUCGGUAGCCAAGUUGGUUUAAGGCGCAAGACUUUAAUUUAUCACUACGAAAUUUUGAGAUCGGGCGUUCGACUCGCCCCCGGGAGAUUUUUUCCUCGAGCAA | 0.15
19 | CUCUCGGUAGCCAAGUUGGUUUAAGGCGCAAGACUUUAAUUUAUCACUACGAAAGCUUGAGAGCGGGCGUCCGACUCGCCCCCGGGAAAUUUUUUCCUCGAGCAA | ≤ 0.026
20 | CUCUCGGUAGCCAAGUUGGUUUAAGGCGCAAGACUUUAAUUUAUCACUACGAAAACUUGAGAUCGGGCGCUCGACUCGCCCCCGGGAGAUUUUUUCCUCGAGCAA | ≤ 0.026
21 | CUCUCGGUAGCCAAGUUGGUUUAAGGCGCAAGACUUUAAUUUAUCACUACGAAACCUAGAGAUCGGUCGUUCGACUCGCCCCCGGGAGAUUUUUUCCUCGAGCAA | ≤ 0.026
22 | CUCUCGGUAGCCAAGUUGGUUUAAGGCGCAAGACUUUAAUUUAUCACUACGAAACCUUGAGAUCGGGCGUUCGACUCGCCCCCGGGAGAUUUUUUCCUCGAGCAA | 1.09
23 | CUCUCGGUAGCCAAGUUGGUUUAAGGCGCAAGACUUUAAUUUAUCACUACGAAAUUUUGAGAUCGGGCGUUCGACUCGCCCCCGGGGGAUUUUUUCCUCGAGCAA | ≤ 0.026
24 | CUCUCGGUAGCCAAGUUGGUUUAAGGCGCAAGACUUUAAUUUAUCACUACGAAACCUUGAGAUCGGGCGUUCGACACGCCCCCGGGAGAUUUUUUCCUCGAGCAA | 0.15
25 | CUCUCGGUAGCCAAGUUGGUUUAAGGCGCAAGACUUUAAUUUAUCACUACGAAACCUUGAGAUCGGGCGUUCGGCUCGCCCCCGGGAGAUUUUUUCCUCGAGCAA | 0.144
26 | CUCUCGGUAGCCAAGUUGGUUUAAGGCGCAAGACUUUAAUUUAUCACUACGAAAUUUUGAGAUCGGGCGUUCGACUCGCCCCCGGGAUAUUUUUUCCUCGAGCAA | ≤ 0.026
27 | CUCUCGGUAGCCAAGUUGGUUUAAGGCGCAAGACUUUAAUUUAUCACUACGAAAACUUGAGAUCGGGCGUUCGACACGCCCCCGGAAGAUUUUUUCCUCGAGCAA | ≤ 0.026

Row | Variant | nonsense suppression
28 | CUCUCGGUAGCCAAGUUGGUUUAAGGCGCAAGACUUUAAUUUAUCACUACGAAACCCUGAGAUCGGGCGUUCGACUCGCCCCCGGGAGAUUUUUUCCUCGAGCAA | 0.026
29 | CUCUCGGUAGCCAAGUUGGUUUAAGGCGCAAGACUUUAAUUUAUCACUACGAAAUGUCGAGAUCGCGCGCUCGACUCGCCCCCGGGAGAUUUUUUCCUCGAGCAA | ≤ 0.026
30 | CUCUCGGUAGCCAAGUUGGUUUAAGGCGCAAGACUUUAAUUUAUCACUACGAAAGCUUGAGAUCGGGCGUUCGACUCGCCCCCGGGAGUUUUUUUCCUCGAGCAA | ≤ 0.026
31 | CUCUCGGUAGCCAAGUUGGUUUAAGGCGCAAGACUUUAAUUUAUCACUACGAAACCUUGAGAUCAGGCGUUCGACUCGCCCCCGGGAGAUUUUUUCCUCGAGCAA | 0.0796
32 | CUCUCGGUAGCCAAGUUGGUUUAAGGCGCAAGACUUUAAUUUAUCACUACGAAAGCUUGAGAUCGGGCGUUCGUCUCGCCCCCGGGAGAUUUUUUCCUCGAGCAA | ≤ 0.026
33 | CUCUCGGUAGCCAAGUUGGUUUAAGGCGCAAGACUUUAAUUUAUCACUACGAAAUAUUGAGAUCCGGCGUUCGACUCGCCCCCGGGAGAUUUUUUCCUCGAGCAA | ≤ 0.026
34 | CUCUCGGUAGCCAAGUUGGUUUAAGGCGCAAGACUUUAAUUUAUCACUACGAAAUGUCGAGAUCGCGCGUUCGACUCGCCCCCGGGAGAUUUUUUCCUCGAGCAA | ≤ 0.026
35 | CUCUCGGUAGCCAAGUUGGUUUAAGGCGCAAGACUUUAAUUUAUCACUACGAAACCUUGAGAACGGGCGUUCGAGUCGCCCCCGGGAGAUUUUUUCCUCGAGCAA | 0.0265
36 | CUCUCGGUAGCCAAGUUGGUUUAAGGCGCAAGACUUUAAUUUAUCACUACGAAAUAUUGAGAGCGGGCGUUCGACUCGCCCCCGGGAGAUUUUUUCCUCGAGCAA | ≤ 0.026
37 | CUCUCGGUAGCCAAGUUGGUUUAAGGCGCAAGACUUUAAUUUAUCACUACGAAAGCUUGAGAACGGGCGUUCGACUCGCCCCCGGCAGAUUUUUUCCUCGAGCAA | ≤ 0.026
38 | CUCUCGGUAGCCAAGUUGGUUUAAGGCGCAAGACUUUAAUUUAUCACUACGAAACCUUGAGAUCGGGCGUUCGACUCGCCCCCUGGAGAUUUUUUCCUCGAGCAA | 0.0453
39 | CUCUCGGUAGCCAAGUUGGUUUAAGGCGCAAGACUUUAAUUUAUCACUACGAAACCUUGAGAUCGAGCGUUCGACUCGCCCCCGGGAGAUUUUUUCCUCGAGCAA | 0.0631
40 | CUCUCGGUAGCCAAGUUGGUUUAAGGCGCAAGACUUUAAUUUAUCACUACGAAACCUUGAGAUCGGGCGUUCGACUCGGCCCCGGGAGAUUUUUUCCUCGAGCAA | 0.035
41 | CUCUCGGUAGCCAAGUUGGUUUAAGGCGCAAGACUUUAAUUUAUCACUACGAAACCUUGAGAUCGGGCGUUCGACUCGUCCCCGGGAGAUUUUUUCCUCGAGCAA | 0.183
42 | CUCUCGGUAGCCAAGUUGGUUUAAGGCGCAAGACUUUAAUUUAUCACUACGAAACCUUGAGAUGGGGCGUUCGACUCGCCCCCGGGAGAUUUUUUCCUCGAGCAA | 0.0515
43 | CUCUCGGUAGCCAAGUUGGUUUAAGGCGCAAGACUUUAAUUUAUCACUACGAAACCUUGAGAUCGGGCGUUCGACUCGCCCCCGGGACAUUUUUUCCUCGAGCAA | 0.0568
44 | CUCUCGGUAGCCAAGUUGGUUUAAGGCGCAAGACUUUAAUUUAUCACUACGAAACCUUGAGAUCGGGCGUUCGACUCGCCCCGGGGAGAUUUUUUCCUCGAGCAA | 0.0314
45 | CUCUCGGUAGCCAAGUUGGUUUAAGGCGCAAGACUUUAAUUUAUCACUACGAAACCUUGAGAUCGGGCGUUCGACUCGCCCCCGGCAGAUUUUUUCCUCGAGCAA | 0.164
46 | CUCUCGGUAGCCAAGUUGGUUUAAGGCGCAAGACUUUAAUUUAUCACUACGAAACCUUGAGAUCGGGCGUUCGACUCGCCCCCGGAAGAUUUUUUCCUCGAGCAA | 0.0315
47 | CUCUCGGUAGCCAAGUUGGUUUAAGGCGCAAGACUUUAAUUUAUCACUACGAAACCUUGAAAUCGGGCGUUCGACUCGCCCCCGGGAGAUUUUUUCCUCGAGCAA | 0.194
48 | CUCUCGGUAGCCAAGUUGGUUUAAGGCGCAAGACUUUAAUUUAUCACUACGAAACCUUGAGAUCGGGCGUUCGACUAGCCCCCGGGAGAUUUUUUCCUCGAGCAA | 0.0479
49 | CUCUCGGUAGCCAAGUUGGUUUAAGGCGCAAGACUUUAAUUUAUCACUACGAAACCUUGAGAUCGGGCGUUCUACUCGCCCCCGGGAGAUUUUUUCCUCGAGCAA | 0.0422
50 | CUCUCGGUAGCCAAGUUGGUUUAAGGCGCAAGACUUUAAUUUAUCACUACGAAACCUUGAGAUCGGGCGUUCAACUCGCCCCCGGGAGAUUUUUUCCUCGAGCAA | 0.0331
51 | CUCUCGGUAGCCAAGUUGGUUUAAGGCGCAAGACUUUAAUUUAUCACUACGAAAUCAUGCGAUCGGGCGUUCGACUCGCCCCCGGGAGAUUUUUUCCUCGAGCAA | 0.0859
52 | CUCUCGGUAGCCAAGUUGGUUUAAGGCGCAAGACUUUAAUUUAUCACUACGAAAUAUUGAGAUCGGGCAUUCGACUCGCCCCCGGGAGAUUUUUUCCUCGAGCAA | ≤ 0.026
53 | CUCUCGGUAGCCAAGUUGGUUUAAGGCGCAAGACUUUAAUUUAUCACUACGAAACCUGGAGAUCGGGCGUUCGACUCGCCCCCGGGAGAUUUUUUCCUCGAGCAA | ≤ 0.026
54 | CUCUCGGUAGCCAAGUUGGUUUAAGGCGCAAGACUUUAAUUUAUCACUACGAAAACUUGAGAUCGGGCGUACGACUCGCCCCCGGGAGAUUUUUUCCUCGAGCAA | ≤ 0.026
